# Source: PubChem
# Compounds with a hit are over-represented: about 4.1% of the library has one in this group of screens.
# ATG4B inhibitor = blocks human ATG4B protease cleavage of LC3 substrate. Q9Y4P1. ATG4B cleavage of LC3-PLA2, NBD-HPC fluorescence, 1 h. inhibition, % at 8.33 µM. actives 0.51% (n = 340,000); in the data active means inhibition above about 40%
# Target sequence (Q9Y4P1 whole entry, looked up): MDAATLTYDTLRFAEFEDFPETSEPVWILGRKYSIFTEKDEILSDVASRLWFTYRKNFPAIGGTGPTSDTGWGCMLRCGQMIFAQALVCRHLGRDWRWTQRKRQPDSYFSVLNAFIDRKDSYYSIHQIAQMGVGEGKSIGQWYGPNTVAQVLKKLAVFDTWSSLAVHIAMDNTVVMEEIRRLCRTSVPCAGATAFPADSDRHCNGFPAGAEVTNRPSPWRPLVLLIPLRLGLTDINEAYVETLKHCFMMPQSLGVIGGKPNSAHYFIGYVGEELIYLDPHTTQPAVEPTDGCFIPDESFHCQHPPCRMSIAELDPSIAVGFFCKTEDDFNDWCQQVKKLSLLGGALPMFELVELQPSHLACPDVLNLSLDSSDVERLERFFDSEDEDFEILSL
# MC4R antag cAMP = human MC4R antagonism in cAMP assay | AID 540295 | P32245 | actives 0.48% (n = 360,000) | inhibition, % at 6.5 µM | MC4R-expressing cells, MTII-stimulated cAMP, LANCE TR-FRET;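 active means inhibition above its plate's cutoff, the mean of tested wells on that plate plus 3 SD, cut at about 29% in these data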;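 further: 0% = Melanotan II alone and 100% = Melanotan II plus saturating MCL0020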
#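 Assay system: U2OS cells stably expressing human melanocortin 4 receptor (MC4R) / Dosing: 6.5 µM / Timing: compound 30 min, challenge 1 h, detection 1 h / Measured by: Eu-cAMP/anti-cAMP TR-FRET, emission 671 nm / Replicates: singlicate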
# MC4R ag barr = agonists of human melanocortin 4 receptor (MC4R) beta-arrestin; U2OS MC4R beta-arrestin complementation, luminescence; percent of melanotan II response, DMSO zero; actives 0.98% (n = 360,000); activation, % at 8.9 µM;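 active means activation above a per-plate cutoff, the mean activation of sample wells on that plate plus 3 SD, cut at about 8% in these data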
# SMARCA2 activ = increases SMARCA2 function in MMTV reporter cells. MG213 cells, MMTV-luciferase reporter, dexamethasone, overnight. actives 1% (n = 370,000). activation, % at 9.1 µM. AID 652017; in the data active means activation above about 7.8%;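 further: 0% = vehicle wells and 100% = reference activator wells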
# MPTP inh = blocks calcium-induced mitochondrial swelling | inhibition, % at 10 µM | actives 1.4% (n = 360,000) | isolated mouse mitochondria, Ca2+ swelling absorbance, 30 min | AID 602449;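 active means inhibition of 50% or more, scaled per plate between neutral and stimulator controls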;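 further: 0% = DMSO wells given calcium and 100% = 1 mM EGTA wells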
# MPTP counter = Rhodamine 123 counter-screen of mitochondrial pore hits; actives 78% (n = 5,000); inhibition, % at 10 µM; isolated mitochondria, membrane potential, Rhodamine 123 fluorescence; shares compounds with MPTP inh; AID 624504; in the data active means inhibition above about 22%;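 further: 0% = DMSO vehicle and 100% = positive control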
# MPTP abs DR = MPTP inhibition, dose response swelling confirmation | shares compounds with MPTP inh | isolated mitochondria swelling, absorbance | IC50, µM | actives 58% (n = 780) | AID 651561; in the data active means IC50 below about 20 µM
# MPTP cs DR = active in counter-screen for permeability transition pore inhibitors | shares compounds with MPTP inh | isolated mitochondria counterscreen, fluorescence read-out | IC50, µM | actives 49% (n = 780); in the data active means IC50 below about 80 µM
# * = called active by the depositor; / = not tested or not shown.
SMILES,ATG4B inhibitor,MC4R antag cAMP,MC4R ag barr,SMARCA2 activ,MPTP inh,MPTP counter,others
CC1(c2ccc3ccccc3c2)NC(=O)N(CC(=O)N2CCN(Cc3ccc(C#N)cc3)CC2)C1=O (centres undefined),-9.6,0.5,4.5,/,57.4*,64.5*,
Nc1ncnc(N)c1NC(=O)c1ccccc1,/,/,/,-5.6,/,/,
CCN(CC)CCNC(C(=O)Nc1ccc([N+](=O)[O-])cc1Br)c1ccccc1 (centres undefined),1.2,9.2,-0.8,1.9,61.2*,-1.9,MPTP abs DR=>100;MPTP cs DR=>80
O=C(O)CNS(=O)(=O)c1ccc(F)cc1,-2.2,7.1,0.8,-3.0,-3.1,/,
N#C/C(=C\c1ccc(O)cc1)c1nc2ccccc2o1,-11.8,-11.6,-2.8,7.5,87.0*,89.8*,
Cc1csc2ncnc(N3CCN(S(=O)(=O)c4cccc(C(F)(F)F)c4)CC3)c12,-1.4,11.6,-2.1,-3.0,97.0*,93.0*,
O=C(c1cccs1)N1CC[C@H]2[C@H](CCCN2Cc2ccc(F)cc2)C1,/,/,/,0.9,/,/,
CC1=C([N+](=O)[O-])C(c2cccc(Br)c2)C2=C(N1)c1ccccc1C2=O (centres undefined),26.7,-16.7,-4.3,1.7,85.0*,58.5*,
COc1ccc2ccccc2c1CN1CCN(c2ncc(Cc3ccccc3)cn2)CC1,/,/,/,-6.3,/,/,
COc1ccc(O)cc1CN1CCN(c2ncc(Cc3ccccc3)cn2)CC1,/,/,/,-5.6,4.3,/,
CN1CCCCC(NC(=O)c2cccc(F)c2)C1=O (centres undefined),/,/,/,-0.7,/,/,
Fc1ccc2nc(Nc3nc4c(F)cc(F)cc4s3)sc2c1,28.6,7.1,-2.6,-2.4,97.0*,71.2*,
COc1ccc(Cn2ccc3ccc(-c4ccc5ccn(Cc6ccc(C#N)cc6)c5c4)cc32)cc1,/,/,/,0.1,/,/,
Cc1cc(O)c2c(c1)C(=O)c1cc(O)cc(O)c1C2=O,1.4,-12.5,1.8,-5.5,50.2*,80.3*,
CCCc1nc2c(C)cc(Br)cn2c1Cc1cccc(Cl)c1,/,/,/,3.7,/,/,
Cc1ccc(NS(=O)(=O)c2ccc(C(=O)NC3CCN(Cc4ccccc4)CC3)cc2)cc1,-7.8,10.7,-0.2,-5.8,59.5*,21.8*,
Cc1cc(/C=C2/C(=N)N3C(=NC2=O)SN=C3S(C)(=O)=O)c(C)n1-c1ccc(F)cc1,4.3,11.9,-2.1,4.4,19.8,/,
Cc1cc([N+](=O)[O-])ccc1NC(=O)Nc1ccc(F)cc1F,-1.3,13.3,0.7,-2.6,97.5*,78.5*,
O=[N+]([O-])c1cc(Cc2ccccc2)cc(C=Nc2ccc(N3CCOCC3)cc2)c1O,10.8,2.4,3.5,/,14.9,/,
Cc1nc(C)c(C(=O)NNS(=O)(=O)c2ccc3ccccc3c2)s1,-6.5,22.6,-0.7,-2.0,88.9*,62.3*,
COc1ccc(-c2cc(-c3nnc(SCC(=O)NC4CCCCC4)n3N)[nH]n2)cc1,/,/,/,1.4,/,/,
O=C(NCC1CCN(C(=O)C(=O)c2cc3ccccc3o2)CC1)c1ccc2c(c1)OCC2,/,/,/,0.5,/,/,
CCC1Sc2ccc(S(=O)(=O)Nc3ccc(OC)c(OC)c3)cc2NC1=O (centres undefined),-2.6,3.8,-1.3,-4.5,95.1*,86.5*,
Cc1cc(/C=C2\SC(=S)N(C)C2=O)c(C)n1-c1ccccc1O,0.1,-0.5,-0.3,-7.2,92.3*,67.0*,
Cc1ccc(S(=O)(=O)N2[C@H](c3cccc(Cl)c3)CC(=O)[C@@H]3CN(S(=O)(=O)c4ccccc4C)[C@H](c4ccc(Cl)cc4)C[C@@H]32)cc1,/,0.8,0.0,-6.6,81.0*,68.9*,
SMILES,ATG4B inhibitor,MC4R antag cAMP,MC4R ag barr,SMARCA2 activ,MPTP inh,MPTP counter,others
O=C(Nc1cccc(Cl)c1)Nc1nccs1,0.4,1.4,1.4,-0.9,72.3*,91.6*,
CCCCNC(=O)C[C@H]1C[C@@]2(C(=O)OC)C(=C[C@H](C(C)C)O[C@@H]2C2CC2)N(Cc2ccc(Cl)cc2Cl)C1=O,/,/,/,-1.6,/,/,
COc1ccc(Cc2nnc(NC(=O)c3cccc([N+](=O)[O-])c3C)s2)cc1,5.6,7.6,-0.6,-0.3,3.0,/,
Cc1ccc(NC(=O)OC2CC3CC2[C@H]2CCCCN2C3)cc1 (some centres undefined),/,/,/,-0.7,/,/,
Cc1ccccc1/C=C1\SC(=S)N(/N=C/c2cc([N+](=O)[O-])ccc2O)C1=O,22.1,0.4,-0.9,2.4,79.9*,45.0*,
COc1ccccc1CCn1cnc(-c2ccc(OC)c(OC)c2)c1CC(C)C,/,/,/,-9.2,/,/,
Cc1ccc(OCCNC(=O)[C@@H](Cc2ccccc2)NC(=O)[C@H]2O[C@@H](n3ccc(=O)[nH]c3=O)[C@H](O)[C@@H]2O)cc1C,/,/,/,2.1,/,/,
COc1ccc(C(=O)N2CCC[C@@H]2C(=O)N2CCC[C@@H]2C(=O)NCc2ccccc2)cc1F,/,/,/,-4.1,/,/,
Cc1cccc(-c2noc(CNC(=O)Nc3ccc(F)cc3)n2)c1,-11.7,6.4,-1.0,-4.8,58.8*,71.2*,
COc1ccc(-n2nc(C(=O)c3cccs3)cc(-c3nc4ccccc4[nH]3)c2=N)cc1,-6.8,-5.6,-1.8,3.6,78.0*,-4.2,
COc1ccc(C2=CC(=O)N(Nc3ccccc3)C2=O)cc1,-11.1,-18.2,-0.4,4.2,61.3*,-8.0,
O=C(N[C@H](Cc1ccccc1)C(=O)N1CCN(CC(=O)N2CCCC2)CC1)[C@H]1O[C@@H](n2ccc(=O)[nH]c2=O)[C@H](O)[C@@H]1O,/,/,/,-2.1,/,/,
CC/C=C\[C@H](O)[C@H](O)C1=C(C)C(=O)[C@]2(O1)C(=O)N[C@@](OC)(C(=O)c1ccccc1)[C@@H]2O,/,/,/,-1.7,/,/,
CCN=C1S/C(=C\c2cc(OCC)c(O)cc2Br)C(=O)N1CC,9.7,5.5,3.0,-0.3,66.9*,70.6*,
CCOc1cc(CNCCO)cc(Br)c1OCc1ccccc1Cl,-15.1,-2.6,1.2,-2.9,82.2*,20.4*,
CCOC(=O)c1c(C)[nH]c(C(=O)N/N=C\c2ccccc2O)c1C,-9.9,-13.7,-4.0,-1.7,69.3*,65.7*,
COc1cccc(N(C)C(=O)[C@@H](C)[C@@H](O)c2ccc(C(C)=O)cc2)c1,/,/,/,-2.6,/,/,
COCc1[nH]nc2c1C(c1ccc3c(c1)OCO3)N(Cc1ccccc1)C2=O (centres undefined),/,/,/,-3.4,/,/,
Cc1csc2ncnc(NCCc3ccccn3)c12,1.0,-5.7,-1.6,-7.6,86.9*,69.5*,
O=[N+]([O-])c1ccc(-c2nc3ccc([N+](=O)[O-])cc3[nH]2)cc1,-3.1,-3.5,3.9,1.3,105.1*,92.4*,
Cc1ccc(C(=O)Nc2nc(=O)n(C(=O)CC(C)C)s2)cc1,6.2,3.1,-1.3,-1.7,58.1*,78.0*,
CCC1=NN2C(=N)/C(=C\c3cccn3-c3ccc(Br)cc3)C(=O)N=C2S1,24.9,1.6,-0.7,1.2,14.2,/,
Cc1nonc1NC(=O)CSc1nc(CCC2CCCC2)nc2ccccc12,-2.8,7.8,4.6,-3.7,65.8*,82.0*,
